# Only some compounds are listed: those with a hit (about 1.8% of all), similar ones and a draw of the others.
# beta cell repl – MIN6 beta-cell proliferation induction | proliferation, % at 10 µM | MIN6 cells proliferation, ATPlite luminescence, 48 h; cells starved in 0.2% serum; 100% = growth in 10% serum | hit rate 0.29% among 330,000;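 active = compounds whose signal lies at least 3.5 SD above the mean of all wells on their plate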
# PPC-1+TRAIL kill – compounds killing PPC-1 cancer cells with TRAIL present (potentiator screen, no TRAIL-free arm) | PPC-1 cells + TRAIL, ATPLite viability luminescence | cell killing (% activity), % at 4 µM or 5 µM | hit rate 0.41% among 220,000 | AID 1443;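 active = cell killing above 50% in the first pass at 4 µM, then a duplicate retest at 5 µM averaging 50% or more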
# FLuc act counter – firefly luciferase counter-screen for stimulation assays. P08659. ATPlite luciferase biochemical, luminescence, 10 min; 0 = ATP-free wells, 1 = DMSO control. activation factor at 10 µM. 200,000 tested, under 10 active;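 active = luciferase activation factor, scaled between plate controls, of at least 2 with compound at 10 µM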
# Target sequence (P08659 whole entry, looked up): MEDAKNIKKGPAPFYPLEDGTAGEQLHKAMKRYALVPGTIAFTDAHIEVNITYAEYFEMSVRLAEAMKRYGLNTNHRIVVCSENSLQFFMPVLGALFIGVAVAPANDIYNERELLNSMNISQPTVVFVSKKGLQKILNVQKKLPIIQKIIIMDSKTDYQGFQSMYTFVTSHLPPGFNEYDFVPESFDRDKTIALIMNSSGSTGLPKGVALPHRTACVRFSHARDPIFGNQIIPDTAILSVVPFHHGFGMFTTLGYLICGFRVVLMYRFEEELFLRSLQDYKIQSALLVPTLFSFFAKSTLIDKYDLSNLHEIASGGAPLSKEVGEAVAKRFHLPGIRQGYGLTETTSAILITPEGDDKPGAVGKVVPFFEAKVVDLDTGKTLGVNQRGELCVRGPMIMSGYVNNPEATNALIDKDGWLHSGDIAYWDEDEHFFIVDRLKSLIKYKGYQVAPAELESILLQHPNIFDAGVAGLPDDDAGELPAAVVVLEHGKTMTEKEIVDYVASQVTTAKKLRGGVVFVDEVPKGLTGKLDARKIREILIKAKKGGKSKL
#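 Material: luciferase plus luciferin reagent, cell-free. Medium: PBS buffer for ATP. Also added: ATP substrate, dispensed from a 10.24 µM working solution in PBS. Doses: test compounds dosed from 2 mM stocks in 100% DMSO. Incubation: 10 min post-reagent at room temperature. Technique: light output (luminescence). Read-out basis: luminescence gain marking luciferase activators.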
# hiPSC survival – increases survival of single human iPS cells; hiPSC single-cell survival, ATPlite luminescence; 100% = ROCK inhibitor wells, 0% = DMSO; survival enhancement, % at 20 µM; hit rate 0.044% among 360,000; in the data active = survival enhancement above about 18%;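 also: cells exposed to compounds for 16 hours before the ATP read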
# FLuc inhib CS – counter-screen for luciferase assay inhibitors: firefly luciferase inhibition | P08659 | ATPLite firefly luciferase biochemical luminescence, 10 min | inhibition, % at 10 µM | hit rate 1.5% among 200,000;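 active = inhibition above about 50% when tested at 10 µM, limit read from the data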
# C8 TRAIL sens – caspase-8 TRAIL sensitization; NB7+C8 cells + TRAIL, ATPlite viability luminescence; inhibition (viability loss, TRAIL sensitization), % at 10 µM; hit rate 1% among 360,000; AID 624354;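 active = compounds causing at least 50% loss of cell viability in the single-dose screen, relative to plate controls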
# PPC1 cytotox – PPC-1 cell cytotoxicity. shares compounds with PPC-1+TRAIL kill. hit rate 50% among 1,200. cytotoxicity, % at 5 µM. AID 1447. PPC-1 viability, ATPlite luminescence, overnight;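 active = reconfirmed compounds whose average cytotoxicity reaches 50% or more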
# Hits are given with their value; – = inactive; · = no result shown.
SMILES,beta cell repl,PPC-1+TRAIL kill,FLuc act counter,hiPSC survival,FLuc inhib CS,C8 TRAIL sens,PPC1 cytotox
O=C(NCc1cc(C(F)(F)F)ccc1Cl)c1cccc2c1C(=O)c1ccc(N3CCCCC3)cc1S2(=O)=O,–,·,·,–,·,–,·
c1ccc(-c2ccc(-c3nc(-c4ccccn4)no3)cc2)cc1,–,90.2,–,–,94.2,90.4,90.1
Cc1oc2c(c1C(=O)NCc1cccnc1)C(=O)c1ccccc1C2=O,–,95.2,–,·,–,·,94.4
COc1cc(/C=N/Nc2nncn2/N=C/c2ccc(O)c(OC)c2)ccc1O,–,83,–,–,96,75,83
S=C1NC[C@H](CC2CCCCC2)N1CCc1cccc2ccccc12,–,–,·,–,·,–,·
COc1ccc(-c2nnc3ccc(SCC(=O)N4CCCC4)nn23)cc1,–,–,–,–,–,–,·
Cc1ccc2nc(-c3ccccn3)oc2c1,–,64.8,–,–,84.2,67.1,65.1
C[C@H](NC(=O)[C@H]1N2C(=O)c3ccccc3C2SC1(C)C)C(=O)NCC1CCCO1 (some centres undefined),–,·,·,–,·,–,·
O=C(NCCc1ccccc1F)C(=O)Nc1nccs1,–,–,–,–,–,–,–
O=C(c1ccc(N2C(=O)c3ccccc3C2=O)cc1)N1CCN(S(=O)(=O)c2ccccc2F)CC1,·,·,·,–,·,–,·
CCNC(=S)NNC(=O)c1cc(-c2cccc(C)c2)nc2ccccc12,–,66.3,–,–,89.0,61.5,64.7
O=C(Cc1cccs1)Nc1nc2c(s1)CCCC2,–,–,–,–,–,–,·
Cc1ccc(C(=O)Nc2cc(C)c(OCC(=O)N3CCOCC3)c(C)c2)cc1,–,79,–,–,88,83,79
Cc1nc2cc(Nc3nnc(-c4ccccc4)c4ccccc34)ccc2n1C,–,70.8,–,–,92.0,75.4,70.5
Cc1ccc(-c2nc(-c3ccccn3)no2)cc1Cl,–,88.5,–,–,95.4,87.3,87.7
O=C1NC[C@H](CCCCN2C[C@H](Cc3ccc(O)cc3)N(CCc3ccccc3)C(=O)C2=O)N(CCc2ccc(O)cc2)C1=O,·,·,·,–,·,–,·
Cc1cccc(-c2nnc(-c3cccc4ccccc34)o2)c1,·,·,·,–,·,–,·
COc1ccc(CNC(=O)c2c(C)oc3c2C(=O)c2ccccc2C3=O)cc1,–,58.7,–,–,–,93.9,56.8
O=C(Nc1cccc(-c2ccc(N3CCOCC3)nn2)c1)c1ccc(Cl)cc1,–,·,·,–,·,–,·
CCOc1ccc(-n2nc3ccc(N)cc3n2)cc1,–,·,·,–,·,–,·
O=C(Nc1nc2c(s1)CCCC2)c1cccs1,–,51,–,–,80,62,52
N/C(=N\OC(=O)c1ccc2ccccc2c1)c1ccncc1,–,–,–,–,–,–,·
Cc1ccc(S(=O)(=O)NCc2ccccc2)cc1C(=O)N1CCCC(C(F)(F)F)C1 (centres undefined),–,·,·,–,·,–,·
O=C1CC(N2CCN(c3ccc(F)cc3)CC2)C(=O)N1Cc1ccc(N2CCCC2=O)cc1 (centres undefined),·,–,–,–,–,–,–
O=C(/C=C/c1ccccc1Cl)Nc1ccccc1,–,–,·,–,·,–,·
SMILES,beta cell repl,PPC-1+TRAIL kill,FLuc act counter,hiPSC survival,FLuc inhib CS,C8 TRAIL sens,PPC1 cytotox
COc1ccc(CCC(=O)NC(C)c2ccccc2)cc1OC (centres undefined),–,·,·,–,·,–,·
OCCNc1nc(Nc2cc(Cl)ccc2OC2CCCC2)nc(N2CCCC2)n1,–,·,·,–,·,–,·
Cc1cc(C)nc(NC(=O)c2cc3ccccc3o2)n1,–,–,–,–,–,–,·
CCCCCN=Cc1c(C)[nH]n(-c2nc3ccccc3s2)c1=O,–,90.6,–,–,52.0,83.9,91.2
CCNC(=S)NNC(=O)c1cc(-c2cccnc2)nc2ccccc12,–,–,–,–,–,–,·
CCOC(=O)c1sc(-c2ccc(OC)cc2)cc1N,–,–,–,–,–,–,–
Cc1cccc(/C=C2\CCC(=C3SCCCS3)C2=O)c1,–,77.8,–,–,92.6,82.0,80.3
CCc1cccc(OCC(=O)Nc2ccc(S(=O)(=O)Nc3ccccn3)cc2)c1,–,–,–,–,–,–,–
CNc1ncnc2c1ncn2[C@H]1CN(CCN2CCOCC2)C[C@@H](CO)O1,·,·,·,–,·,–,·
CCOc1ccc(-c2cc(C(=O)O)c3ccccc3n2)cc1,–,77.5,–,–,94.7,83.1,77.2
O=C(Nc1ccccc1C(=O)N1CCCCC1)c1cccc(S(=O)(=O)N2CCOCC2)c1,–,–,–,–,–,–,·
COc1ccc(-c2ccc(SC)nn2)cc1,–,77,–,–,94,86,69
CC(Sc1nnc(C2CC2)n1C1CC1)C(=O)N(C)C1(C#N)CCCCC1 (centres undefined),–,·,·,–,·,–,·
CN(C)S(=O)(=O)c1ccc(C(=O)Nc2cccc(C(=O)O)c2)cc1,–,–,–,–,–,–,–
Nc1nc(CSCc2ccccc2)nc(N2CCOCC2)n1,–,–,–,–,–,–,–
CCN(CC)c1ccc(N=Cc2ccc(N(CC)CC)cc2O)cc1,–,–,–,–,–,–,–
O=C(CSc1nnc(-c2csc3c2CCCC3)o1)Nc1ccccc1,–,58,–,–,–,77,56
Cc1ccc(NC(=O)c2csc(-c3ccccc3)c2C)cc1,·,80,–,–,85,81,82
Clc1cccc(-c2cc3nc4c(c(N5CCOCC5)n3n2)CCCC4)c1,–,–,–,–,–,–,–
Cc1cc(Br)cn2c(Cc3ccsc3)c(-c3ccco3)nc12,·,·,·,–,·,–,·
CC1(C(=O)Nc2cccc3cccnc23)CCN1C(=O)CC1CC1 (centres undefined),·,·,·,–,·,–,·
CCCOc1ccc(N2C(=O)C3C(C(C)C)NC4(C(=O)c5ccccc5C4=O)C3C2=O)cc1 (centres undefined),–,–,–,–,–,–,–
COc1ccc(C2N(C(=O)c3ccccc3)CCN2C(=O)c2ccccc2)cc1,–,–,–,–,–,–,–
Cn1c(C(=O)Nc2ccc3c(c2)OCCO3)cc2sccc21,–,–,–,–,81,56,–
CCOCCCNC(=O)C1CCN(S(=O)(=O)c2ccc(C)cc2)CC1,–,–,–,–,–,–,–
SMILES,beta cell repl,PPC-1+TRAIL kill,FLuc act counter,hiPSC survival,FLuc inhib CS,C8 TRAIL sens,PPC1 cytotox
c1ccc(-c2cn3c4c(sc3n2)CCCC4)cc1,–,82.0,–,–,94.9,84.6,83.0
Cc1cc(C)cc(OCC(=O)NC2=NCCS2)c1,–,–,–,–,–,–,–
CCSc1ccc(-c2ccc(C)cc2)nn1,·,50,–,–,88,57,51
CCN(CC(=O)NCc1ccc(F)cc1)C(=O)C1CCN(C(=O)Nc2ccccc2)CC1,–,–,–,–,–,–,–
CC(=O)Nc1c(C(=O)C2CC2)oc2ccccc12,–,–,–,–,–,–,·
CC(=O)Nc1nc(COc2ccccc2)cs1,–,–,–,–,–,–,–
CCC/C(=N\NC(=O)c1csc(C)c1C)c1cccs1,–,–,–,–,–,–,·
Cc1ccc(-c2cc(C(=O)N3CCCC3)no2)cc1,–,66,–,–,85,68,68

# Screening data (PubChem)
